# Compounds with a hit are over-represented: about 3.1% of the library has one in this group of screens.
# hERG protect = compounds protecting human hERG from proarrhythmic drug block; CHO-hERG, FluxOR thallium flux, dofetilide IC70 present; 310,000 compounds, 0.51% hits; activation (rescue from dofetilide block), less the hit threshold, % at 10 µM;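 active = activation above the mean of controls blocked by dofetilide plus 5 SD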;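 also: thallium influx through hERG after potassium depolarization seen as dye fluorescence rise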
# KCNQ1 inh = blocks the human KCNQ1 potassium channel | B-score at 10 µM | P51787 | CHO-K1 KCNQ1, FluxOR thallium flux fluorescence; active compounds read high | 310,000 compounds, 1.3% hits;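 active = compounds whose thallium flux B-score, printed positive for inhibition, exceeds three library SD while starting fluorescence stays within three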;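 also: channel opened by potassium depolarization with thallium stimulus after 20 min compound exposure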
# KCNK3 block = human KCNK3 channel inhibition, primary screen | 340,000 compounds, 0.84% hits | O14649 | CHO-KCNK3 thallium flux, FluxOR fluorescence; active compounds read low | AID 602410 | B-score at 10 µM;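 active = B-score under library mean minus 4 SD, starting fluorescence ratio at most library mean plus 5 SD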;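 also: more negative B-score means stronger inhibition of thallium flux through KCNK3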
# KCNK9 block = blocks the human KCNK9 two-pore domain potassium channel; B-score at 10 µM; AID 488922; 310,000 compounds, 1.2% hits; HEK293 KCNK9, FluxOR thallium flux fluorescence; active compounds read low;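 active = ratio B-score over 3 SD below the library mean, with starting fluorescence within 5 SD of its mean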;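 also: negative B-score means less thallium flux so channel inhibition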
# Target sequence (Q9NPC2 whole entry, looked up, the tested form may be a part): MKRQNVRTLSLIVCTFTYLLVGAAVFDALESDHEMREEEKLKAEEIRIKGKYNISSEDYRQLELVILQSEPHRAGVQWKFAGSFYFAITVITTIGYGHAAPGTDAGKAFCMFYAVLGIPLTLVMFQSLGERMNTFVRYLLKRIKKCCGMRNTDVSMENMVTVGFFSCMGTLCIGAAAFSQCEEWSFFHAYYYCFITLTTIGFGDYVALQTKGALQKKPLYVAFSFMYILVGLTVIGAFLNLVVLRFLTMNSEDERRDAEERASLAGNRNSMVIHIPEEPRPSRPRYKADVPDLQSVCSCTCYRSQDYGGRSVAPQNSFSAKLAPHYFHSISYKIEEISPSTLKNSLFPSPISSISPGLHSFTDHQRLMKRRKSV
# KCNQ1 pot = potentiators or activators of human KCNQ1 potassium channel. CHO-K1 KCNQ1, thallium flux FluxOR fluorescence; active compounds read high. B-score at 10 µM. 310,000 compounds, 0.35% hits. AID 2648. P51787;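 active = fluorescence ratio B-score, a plate-corrected score, at least three library SD, with initial intensity B-score within 5 SD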
#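 assay system = CHO-K1 cells stably expressing KCNQ1 | medium = assay buffer, equal DMSO in all wells | timing = 37 °C overnight plating, 90-min dark dye load, 20-min compound pretreatment | measured by = kinetic FluxOR thallium fluorescence, 10-s 1-Hz baseline, 110-s post-stimulus read | measure = fluorescence change relative to baseline, converted to B score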
# KCNK3 confirm = confirmation of human KCNK3 two-pore domain potassium channel inhibitors | shares compounds with KCNK3 block | CHO-KCNK3 thallium flux, FluxOR fluorescence; 0% buffer, 100% carvedilol maximal block | ratio percent of control, % at 10 µM | 2,400 compounds, 99% hits;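 active = ratio percent of control, averaged over triplicates, above buffer control mean plus 5 SD, cut at about 64% in these data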;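 also: ratio is the fluorescence rise from min to max over baseline after thallium stimulus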
# KCNK3 uninduced = counter-screen for KCNK3 inhibitors: effect in non-induced cells; non-induced KCNK3 parental cells, FluxOR thallium flux; active compounds read low; shares compounds with KCNK3 block; 2,400 compounds, 40% hits; AID 651747; thallium flux ratio (lower = more inhibition) at 10 µM;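 active = thallium flux ratio, averaged over three wells, more than 5 SD below the buffer control mean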;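 also: host cells are CHO cells without KCNK3 induction; ratio is peak minus trough fluorescence over baseline then normalized to buffer controls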
# An asterisk follows results filed as active; i = inactive; nt = no result given.
SMILES,hERG protect,KCNQ1 inh,KCNK3 block,KCNK9 block,KCNQ1 pot,KCNK3 confirm,KCNK3 uninduced
CCN(CC)S(=O)(=O)c1ccc(N2CCOCC2)c(NC(=O)Cc2ccc(Cl)cc2)c1,-10.2,i,i,i,i,nt,nt
COc1ccccc1NC(=O)C1=C(C)NC2=C(C(=O)CCC2)C1c1ccc2c(c1)OCO2 (stereo not given),-4.2,i,i,i,i,nt,nt
COC(=O)c1nc(NNC(=O)c2ccccc2)sc1-c1ccccc1,-1.8,i,i,i,i,nt,nt
Cc1ccc(-c2noc(CN(C)C(=O)c3ccc(Br)o3)n2)cc1,-13.0,i,i,i,i,nt,nt
Cc1ccccc1Nc1nc(N)nc(CSc2nncn2C)n1,-5.6,i,i,i,i,nt,nt
COc1cc(SC)ccc1C(=O)OCC(=O)N1CC(=O)Nc2ccccc21,nt,nt,i,nt,nt,nt,nt
Cc1cc(C)n(C(C)CNS(=O)(=O)c2ccccc2)n1 (stereo not given),-5.9,i,i,i,i,nt,nt
CC(C)Sc1nc(N2CCCC2)c2c(c1C#N)CC(C)(C)OC2,-9.4,i,-10*,i,i,118.3*,0.135*
COCCOC(=O)c1c(C)oc2ccc(OC(=O)c3c(OC)cccc3OC)cc12,-2.8,i,-10.4*,i,i,104.0*,i
Cc1cccc(-c2noc(CN(C(=O)c3c(-c4ccccc4Cl)noc3C)C(C)C)n2)c1,nt,nt,-11.6*,nt,nt,113.3*,i
Cc1cccc(-c2cc3nc(-c4ccccc4)cc(=O)n3[nH]2)c1,-3.3,i,i,i,i,nt,nt
O=S(=O)(NCC(c1ccco1)N1CCc2ccccc2C1)c1ccc(Br)cc1 (stereo not given),-8.3,i,-8.74*,i,i,113.7*,i
CC1Sc2ccc(S(=O)(=O)N(C)Cc3ccccc3)cc2NC1=O (stereo not given),-4.6,i,-10.3*,i,i,93.3*,i
O=C(Nc1cccc(NC(=O)c2ccccc2Cl)c1)c1ccco1,-10.4,i,-8.74*,i,i,98.3*,i
CCN1C(=O)C(CC(=O)Nc2ccc(OC)cc2)N(CCc2ccccc2)C1=S (stereo not given),-21.8,i,-8.81*,i,i,113.3*,i
Cc1ccc(NC(=O)COC(=O)CC2CC3CCC2C3)cc1S(=O)(=O)N1CCOCC1 (stereo not given),nt,nt,i,nt,nt,nt,nt
COc1ccc(C(=O)CSC2=C(C#N)C3(CCCCC3)C(C#N)=C(N)N2)cc1,-21.6,i,-10.4*,i,i,112.3*,0.125*
Cc1ccc(NC(=O)c2c(C(F)(F)F)nn(C)c2SCc2cccc(C(F)(F)F)c2)cc1C,-11.5,i,i,i,i,nt,nt
CCS(=O)(=O)c1nc(S(=O)(=O)c2ccc(Cl)cc2)c(NCCOC)s1,-3.0,i,i,i,i,nt,nt
CCOc1ccc(Br)cc1CC(=O)O,-7.5,i,i,i,i,nt,nt
O=C(Nc1cccc(-c2cn3ccccc3n2)c1)c1ccccc1,-12.6,i,-11.7*,i,i,112.0*,i
CN(CC(=O)Nc1ccccc1Br)C(=O)c1cccnc1Nc1cccc(C(F)(F)F)c1,-10.8,i,-12.5*,i,i,126.0*,0.132*
Cc1ccc(NC(=S)NC(=O)c2ccc(F)cc2)cc1S(=O)(=O)Nc1cccc(Cl)c1,-14.1,i,i,i,i,nt,nt
Cc1ccc(N2CCN(c3ncccc3[N+](=O)[O-])CC2)c(C)c1,-4.7,i,-8.8*,i,i,108.3*,0.152*
COc1ccc(C(C)=O)cc1COc1ccc(F)cc1,-15.1,i,-9.23*,i,i,115.0*,i
SMILES,hERG protect,KCNQ1 inh,KCNK3 block,KCNK9 block,KCNQ1 pot,KCNK3 confirm,KCNK3 uninduced
COc1ccccc1/C=N/NC(=O)c1cccc(NC(=O)c2ccccc2Cl)c1,-16.6,i,-9.53*,-7.11*,i,100.3*,i
CCCSc1nc(N2CCOCC2)c2c(c1C#N)CC(C)(C)SC2,-10.4,i,-9.49*,i,i,127.7*,0.123*
CC(C)N(C(=S)NC1CC2CCC1C2)c1ccccc1 (stereo not given),-16.6,i,-9.76*,i,i,118.0*,0.16*
c1ccc(CCNc2ncnc3scc(C4COc5ccccc5O4)c23)cc1 (stereo not given),-17.7,i,-9.12*,i,i,127.0*,0.123*
Cc1ccc(NC(=O)c2cc(C)nc3ccccc23)c(Br)c1,0.8,i,-10.2*,-7.99*,i,94.0*,i
Cc1cccc(NC(=O)NC2CCCc3ccccc32)c1 (stereo not given),-18.2,i,-9.44*,i,i,121.0*,0.141*
N#CC1=C(N)NC(SCC(=O)Nc2ccccc2)=C(C#N)C12CCCCC2,-7.4,i,-9.48*,i,i,106.0*,0.139*
O=C(Nc1nnc(SCC(=O)N2CCCCC2)s1)c1ccc(F)cc1F,-3.2,i,i,i,i,nt,nt
Fc1ccc(-c2cnc(-c3cccs3)o2)cc1,-5.0,i,-9.56*,i,i,92.7*,0.153*
CC1CN(S(=O)(=O)c2cc(C(=O)N(CCc3ccccc3)Cc3ccccc3)ccc2Cl)CC(C)O1 (stereo not given),-16.0,i,-8.74*,i,i,85.0*,i
CC1CCN(C(=O)Nc2cccc(NC(=O)N3CCC(C)CC3)c2)CC1,1.3,i,-8.96*,i,i,111.7*,i
Fc1ccc(Br)cc1/C=N/N1CCN(c2ccccc2)CC1,-3.6,i,-9.32*,i,i,96.0*,i
COc1ccc(C(=O)OCc2cc(C)ccc2C)cc1S(=O)(=O)N1CCCC1,nt,nt,-14.4*,nt,nt,93.3*,i
COc1ccccc1CN(C)CC(=O)Nc1ccccc1-c1ccccc1,-21.8,i,-8.78*,i,i,115.7*,0.137*
O=C(NC1CCN(C(=O)N2c3ccccc3Sc3ccccc32)CC1)c1ccccc1Cl,-3.4,i,-10.4*,-7.34*,i,109.3*,i
O=C(NC1CCCC1)C(c1ccccc1F)N(C(=O)c1csnn1)c1ccccc1 (stereo not given),-5.6,i,i,i,i,nt,nt
COc1ccc(-c2cc(CCC(=O)N3CCN(c4cc(C)ccc4C)CC3)[nH]n2)cc1,nt,nt,i,nt,nt,nt,nt
